Experimental findings from ChEMBL document CHEMBL1132236, “Synthesis and pharmacology of the baclofen homologues 5-amino-4-(4-chlorophenyl)pentanoic acid and the R- and S-enantiomers of 5-amino-3-(4-chlorophenyl)pentanoic acid” (J Med Chem, 1999) are described below.

Experiment [1] has as its target GABA-A receptor; anion channel. The experiment is described as follows: Inhibition of [3H]muscimol binding to Gamma-aminobutyric acid A (GABA-A) receptor of rat brain membranes. Format: cell membranes, Membrane. The essentials: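 Male Sprague-Dawley rat brain synaptic membranes, washed repeatedly, resuspended at 1 mg/mL in 50 mM Tris-HCl pH 7.4. Incubated with 10 nM [3H]muscimol for 1 h at 20 °C, competitor 10^-10 to 10^-3 M. Nonspecific binding defined with 1 mM GABA. GF/B filtration, liquid scintillation counting.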

Experiment [2] is filed under the species Cavia porcellus. Nature of the experiment: The compound was tested for inhibition of electrically evoked muscle contractions in isolated longitudinal guinea pig ileum muscle. Format: functional. A digest of the protocol: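 Guinea pig ileum longitudinal muscle strips with myenteric plexus (Paton–Zar) held in Krebs-bicarbonate gassed 5% CO2/95% O2 at 37 °C. After 60 min equilibration, stimulated at 0.1 Hz, 5 ms, 100 V. Isometric contractions recorded, inhibition taken relative to maximal inhibition. EC50 fitted with Hill equation. 20–30 min recovery between curves. At least four preparations from two animals.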

The species named for experiment [3] is Cavia porcellus. Nature of the experiment: Sensitivity towards CGP-35348 in isolated longitudinal guinea pig ileum muscle; Sensitive. The experiment is classed as functional.
The target of experiment [4] is GABA B receptor (Rattus norvegicus, UniProt O88871+Q9Z0U4). Nature of the experiment: Displacement of [3H]GABA from Gamma-aminobutyric acid type B receptor. Format: protein-complex assay. The essentials:
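Rat brain synaptic membranes (male Sprague-Dawley), washed repeatedly in 5 mM Tris-HCl pH 7.1. 0.5 mg protein incubated with 50 nM [3H]GABA plus 20 µM isoguvacine in 50 mM Tris-HCl pH 7.4 with 2.5 mM CaCl2, 45 min at 24 °C. GF/B filtration, scintillation counting.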
(Displacement assays read how much labelled ligand stays bound in the presence of the test substance.)

For experiment [5], the species on record is Cavia porcellus. The experiment is described as follows: Sensitivity towards CGP-35348 in isolated longitudinal guinea pig ileum muscle; sensitive. The experiment is classed as functional.

Structures are written as SMILES. pEC50, pIC50: −log10 of the molar value. Activity calls are given as the source filed them. No cut-off for these calls is given here.

Sequence of GABA B receptor (Q9Z0U4 whole entry): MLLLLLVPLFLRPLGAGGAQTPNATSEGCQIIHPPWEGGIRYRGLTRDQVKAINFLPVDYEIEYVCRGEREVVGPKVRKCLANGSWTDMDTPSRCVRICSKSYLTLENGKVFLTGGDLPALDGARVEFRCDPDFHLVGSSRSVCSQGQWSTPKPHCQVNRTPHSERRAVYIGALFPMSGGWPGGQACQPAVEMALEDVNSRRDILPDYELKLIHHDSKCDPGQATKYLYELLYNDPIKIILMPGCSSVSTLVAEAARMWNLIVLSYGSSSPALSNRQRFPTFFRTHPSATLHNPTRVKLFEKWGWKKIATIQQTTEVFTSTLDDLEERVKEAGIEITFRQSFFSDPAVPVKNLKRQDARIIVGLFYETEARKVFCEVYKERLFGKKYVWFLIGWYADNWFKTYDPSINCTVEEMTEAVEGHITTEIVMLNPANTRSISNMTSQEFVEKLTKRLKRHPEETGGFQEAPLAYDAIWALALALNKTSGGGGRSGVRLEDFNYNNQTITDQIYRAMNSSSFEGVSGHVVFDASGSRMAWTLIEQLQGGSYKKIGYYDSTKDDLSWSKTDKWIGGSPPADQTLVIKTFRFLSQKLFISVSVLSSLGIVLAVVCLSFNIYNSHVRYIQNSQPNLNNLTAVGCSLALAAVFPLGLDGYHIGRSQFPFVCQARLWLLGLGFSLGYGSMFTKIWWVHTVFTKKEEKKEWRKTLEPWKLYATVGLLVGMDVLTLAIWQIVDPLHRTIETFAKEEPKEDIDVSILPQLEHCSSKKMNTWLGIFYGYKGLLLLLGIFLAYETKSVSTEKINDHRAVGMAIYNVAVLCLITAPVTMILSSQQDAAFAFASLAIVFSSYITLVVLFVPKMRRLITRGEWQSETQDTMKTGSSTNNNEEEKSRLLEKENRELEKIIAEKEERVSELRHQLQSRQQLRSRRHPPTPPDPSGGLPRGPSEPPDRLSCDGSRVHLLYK
Sequence of GABA B receptor (O88871 whole entry): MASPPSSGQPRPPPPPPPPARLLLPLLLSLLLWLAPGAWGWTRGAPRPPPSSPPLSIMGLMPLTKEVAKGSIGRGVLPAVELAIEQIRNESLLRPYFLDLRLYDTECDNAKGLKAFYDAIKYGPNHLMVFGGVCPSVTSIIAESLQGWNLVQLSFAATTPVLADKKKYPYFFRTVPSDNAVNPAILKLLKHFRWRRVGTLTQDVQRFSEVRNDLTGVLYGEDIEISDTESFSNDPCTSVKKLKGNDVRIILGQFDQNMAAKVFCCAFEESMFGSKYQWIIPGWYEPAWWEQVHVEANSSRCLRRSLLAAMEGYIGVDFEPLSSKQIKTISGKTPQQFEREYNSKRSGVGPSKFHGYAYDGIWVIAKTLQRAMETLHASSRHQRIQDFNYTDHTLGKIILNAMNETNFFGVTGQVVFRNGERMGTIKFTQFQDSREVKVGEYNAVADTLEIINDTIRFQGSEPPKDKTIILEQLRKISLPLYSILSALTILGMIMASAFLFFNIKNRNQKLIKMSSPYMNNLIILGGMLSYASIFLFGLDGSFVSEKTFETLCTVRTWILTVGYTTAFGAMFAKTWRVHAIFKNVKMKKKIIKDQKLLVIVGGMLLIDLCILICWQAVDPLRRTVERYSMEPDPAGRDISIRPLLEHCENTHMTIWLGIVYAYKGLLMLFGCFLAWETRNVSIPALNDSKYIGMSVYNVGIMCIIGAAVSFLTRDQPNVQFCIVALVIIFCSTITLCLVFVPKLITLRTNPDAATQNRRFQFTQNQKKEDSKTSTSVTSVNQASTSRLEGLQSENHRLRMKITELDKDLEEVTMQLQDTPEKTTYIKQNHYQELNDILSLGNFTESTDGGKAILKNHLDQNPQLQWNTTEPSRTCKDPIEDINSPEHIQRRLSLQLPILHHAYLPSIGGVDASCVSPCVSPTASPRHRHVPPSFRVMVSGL

One may read the pIC50 as −log10 of the IC50, conventionally taken in molar units. Lower therefore signals a large IC50. Usually pEC50 stands for the EC50 on a negative log10 scale, so that one unit is a factor of ten. `NC[C@H](CC(=O)O)c1ccc(Cl)cc1` [ARBACLOFEN] had a pIC50 in experiment [1] of less than 4.00. For the same compound, the pEC50 in experiment [2] is 4.96. Also, the Sensitivity result in experiment [3] was “Active”.
Regarding `NCC(CCC(=O)O)c1ccc(Cl)cc1` (stereo unspecified), the pIC50 was less than 6.85 in experiment [4] and less than 4.00 in experiment [1]. The pEC50 in experiment [2] is less than 2.52.
In experiment [1], `NC[C@@H](CC(=O)O)c1ccc(Cl)cc1` showed a pIC50 of less than 4.00. This compound also gave a pEC50 in experiment [2] of 2.48.
Consider `NCC[C@@H](CC(=O)O)c1ccc(Cl)cc1`, for which the results for the pIC50 in experiment [4] and in experiment [1] were less than 6.85 and less than 4.00, respectively. This compound gave a pEC50 in experiment [2] of 3.51. Further, the Sensitivity entry in experiment [5] was “inactive”.
On to `NCC[C@H](CC(=O)O)c1ccc(Cl)cc1`, for which the results for the pIC50 in experiment [4] and in experiment [1] were 5.13 and less than 4.00, respectively. Also, the pEC50 in experiment [2] was 4.96. In addition, the Sensitivity entry in experiment [3] is “inactive”.
